Reference: ChEMBL document CHEMBL1126740, “(S)- and (R)-8-(di-n-propylamino)-6,7,8,9-tetrahydro-3H-benz[e]indole-1-carbaldehyde: a new class of orally active 5-HT1A-receptor agonists” (J Med Chem, 1993)
Activity calls are given as the source filed them. The calls are words filed in the database; no cut-off is given here.

Assays:
Rattus norvegicus [1] = species: Rattus norvegicus; test: Compound was tested for 5HT, Dopamine agonist mediated response in reserpine pretreated rats; mix DA, 5-HT syndrome; assay type: functional, organism-based
In short: (§1)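 Male Sprague-Dawley rats (200–300 g) were given reserpine 5 mg/kg sc 18 h before testing, then the test drug sc in the neck (n = 4). Motor activity was recorded by photocells for 30 min, with gross behaviour observed throughout. 5-HT syndrome: flat body posture, extended limbs, reciprocal forepaw treading. DA response: locomotion and stereotypies.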

Rattus norvegicus [2] = test: In vivo evaluation for 5-HTP accumulation in the corpus striatum in male rats (sc); assay type: functional
In short: (§2)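 Male Sprague-Dawley rats were pretreated with reserpine 5 mg/kg sc 18 h before dosing. DOPA and 5-HTP in limbic system, striatum and hemispheres were measured by HPLC with electrochemical detection. Dose-response curves used 4–6 dose levels (n = 4) for each region; ED50 was estimated graphically. Partial responses are given as the maximal % reduction at the highest dose tested.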

Rattus norvegicus [3] = test: In vivo evaluation for 5-HTP accumulation in the hemispheres in male rats (sc); assay type: functional; in short: as §2
Rattus norvegicus [4] = test: In vivo evaluation for 5-HTP accumulation in the limbic system in male rats (sc); assay type: functional; in short: as §2
Rattus norvegicus [5] = test: In vivo evaluation for DOPA accumulation in the hemispheres in male rats at highest dose tested; inactive; assay type: functional, organism-based; in short: as §2
Rattus norvegicus [6] = test: Maximal reduction in percent (Partial response) of DOPA accumulation rat corpus striatum at highest test dose of 3.1 uM/Kg (sc); assay type: functional; in short: as §2
Rattus norvegicus [7] = test: Maximal reduction in percent (Partial response) of DOPA accumulation rat limbic system at highest test dose of 3.1 uM/Kg (sc); assay type: functional
D(2) dopamine receptor = D(2) dopamine receptor (Rattus norvegicus, UniProt P61169); test: Displacement of [3H]spiperone from dopamine receptor D2
Sequence of D(2) dopamine receptor (P61169 whole entry): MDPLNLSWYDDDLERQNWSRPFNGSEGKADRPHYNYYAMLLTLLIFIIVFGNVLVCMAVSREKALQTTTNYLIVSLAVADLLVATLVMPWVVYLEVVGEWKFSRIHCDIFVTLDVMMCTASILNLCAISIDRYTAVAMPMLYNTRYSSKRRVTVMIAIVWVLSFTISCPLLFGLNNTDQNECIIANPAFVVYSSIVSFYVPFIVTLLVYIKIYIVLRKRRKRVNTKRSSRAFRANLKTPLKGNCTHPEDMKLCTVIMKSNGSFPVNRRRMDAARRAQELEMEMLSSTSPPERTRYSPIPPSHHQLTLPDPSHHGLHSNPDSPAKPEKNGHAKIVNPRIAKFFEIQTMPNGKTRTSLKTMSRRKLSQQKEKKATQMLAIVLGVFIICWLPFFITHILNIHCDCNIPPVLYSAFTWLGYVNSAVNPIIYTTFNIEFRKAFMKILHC
In short: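 Rat striatal membranes in 50 mM potassium phosphate buffer (3 mg original tissue) incubated with 0.5 nM [3H]spiperone for 10 min at 37 °C. Nonspecific binding was defined with 10 μM 6,7-ADTN. Ki was calculated by Cheng–Prusoff; triplicates, 3–7 experiments.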

Rattus norvegicus [8] = species: Rattus norvegicus; test: Compound was tested for 5-HT behavioral response in reserpine pretreated rats; +5HT syndrome; assay type: functional, organism-based; in short: as §1
Rattus norvegicus [9] = test: In vivo evaluation for DOPA accumulation in the corpus striatum in male rats at highest test dose of 50 uM/Kg (sc); inactive; assay type: functional, organism-based; in short: as §2
Rattus norvegicus [10] = test: In vivo evaluation for DOPA accumulation in the hemispheres in male rats at highest test dose of 50 uM/Kg (sc); inactive; assay type: functional, organism-based; in short: as §2
Rattus norvegicus [11] = test: In vivo evaluation for DOPA accumulation in the limbic system in male rats at highest test dose of 50 uM/Kg (sc); inactive; assay type: functional, organism-based; in short: as §2
Rattus norvegicus [12] = species: Rattus norvegicus; test: Compound was tested for 5HT, Dopamine agonist mediated response in reserpine pretreated rats; no change; assay type: functional, organism-based; in short: as §1
Rattus norvegicus [13] = test: In vivo evaluation for DOPA accumulation in the hemispheres in male rats (sc); assay type: functional; in short: as §2
Rattus norvegicus [14] = test: In vivo evaluation for DOPA accumulation in the limbic system in male rats (sc); assay type: functional; in short: as §2
Rattus norvegicus [15] = test: In vivo evaluation for DOPA accumulation in the corpus striatum in male rats (sc); assay type: functional; in short: as §2
Rattus norvegicus [16] = test: Maximal reduction in percent (Partial response) of DOPA accumulation rat lhemispheres at highest test dose of 2.0 uM/Kg (sc); assay type: functional; in short: as §2
Rattus norvegicus [17] = test: Maximal reduction in percent (Partial response) of DOPA accumulation rat hemispheres at highest test dose of 4.0 uM/kg (sc); assay type: functional; in short: as §2

Row | SMILES | Behavioral response (Rattus norvegicus [1]) | ED50 (Rattus norvegicus [2]) [µmol/kg] | ED50 (Rattus norvegicus [3]) [µmol/kg] | ED50 (Rattus norvegicus [4]) [µmol/kg] | ED50 (Rattus norvegicus [5]) | Reduction (Rattus norvegicus [6]) [%] | Reduction (Rattus norvegicus [7]) [%] | Ki (D(2) dopamine receptor) [nM] | Behavioral response (Rattus norvegicus [8]) | ED50 (Rattus norvegicus [9]) | ED50 (Rattus norvegicus [10]) | ED50 (Rattus norvegicus [11]) | Behavioral response (Rattus norvegicus [12]) | ED50 (Rattus norvegicus [13]) [µmol/kg] | ED50 (Rattus norvegicus [14]) [µmol/kg] | ED50 (Rattus norvegicus [15]) [µmol/kg] | Reduction (Rattus norvegicus [16]) [%] | Reduction (Rattus norvegicus [17]) [%]
1 | CCCN(CCC)[C@H]1CCc2ccc3[nH]ccc3c2C1 | Active | 0.3 | 0.2 | 0.16 | inactive | 37 | 31 | 146 |  |  |  |  |  |  |  |  |  | 
2 | CCCN(CCC)[C@@H]1CCc2cccc(O)c2C1 |  | 0.047 | 0.05 | 0.036 |  |  |  | 826 | Active | inactive | inactive | inactive |  |  |  |  |  | 
3 | CN(C)[C@H]1CCc2ccc3[nH]ccc3c2C1 |  | 3.9 | 2.7 | 3.9 |  |  |  |  |  |  |  |  | inactive | 13 | 4.2 | 8 |  | 
4 | CN(C)[C@@H]1CCc2ccc3[nH]ccc3c2C1 | Active | 0.1 | 0.4 | 0.4 |  |  |  |  |  |  |  |  |  |  | 0.3 | 0.4 | 30 | 
5 | CN(C)C1CCc2ccc3[nH]ccc3c2C1 (racemic) |  | 0.3 | 0.4 | 0.3 |  |  |  |  | Active |  |  |  |  |  | 0.3 | 0.4 |  | 34
